# Bioassay records from PubChem.
# The list is not random: actives were taken first. Their share in the collection is about 1.9%.
# Rce1 inh – yeast Ras-converting enzyme inhibition; Q03530; yeast membranes, quenched prenylated peptide cleavage fluorescence; calls only; 290,000 compounds, 0.27% hits;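 active = fall in fluorescence gain of 50% or more versus controls, with final raw signal at or below 3038400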
# Target sequence (Q03530 whole entry, looked up): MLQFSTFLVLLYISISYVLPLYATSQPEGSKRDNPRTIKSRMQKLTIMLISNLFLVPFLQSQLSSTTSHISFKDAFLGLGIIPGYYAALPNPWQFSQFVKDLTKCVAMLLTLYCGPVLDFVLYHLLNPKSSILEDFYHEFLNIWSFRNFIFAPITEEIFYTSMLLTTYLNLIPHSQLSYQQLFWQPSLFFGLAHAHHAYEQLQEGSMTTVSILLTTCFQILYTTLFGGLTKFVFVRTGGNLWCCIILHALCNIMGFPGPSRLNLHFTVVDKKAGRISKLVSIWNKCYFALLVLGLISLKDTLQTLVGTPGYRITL
# DSG3 Ab inh – blocks pemphigus antibody binding to human desmoglein-3. P32926. DSG3-coupled beads, scFv-anti-DSG3-GFP binding, flow cytometry; hits give low values. binding (percent of control), % at 10 µM. 310,000 compounds, 0.48% hits. AID 588358;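 active = binding more than 3 SD below its plate's average and above zero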;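 note: hits lower antibody fragment binding to DSG3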
# Tb MetRS inh – Trypanosoma brucei MetRS inhibition | purified T. brucei MetRS, ATP depletion, Kinase-Glo luminescence | inhibition, % at 11.9 µM | 360,000 compounds, 0.4% hits | AID 624268;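 active = inhibition above a per-plate cutoff of the control wells' mean inhibition plus 3 SD, cut at about 5.5% in these data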
#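 technique = Kinase-Glo luminescence, ATP depletion format | system = purified MetRS (methionyl-tRNA synthetase) enzyme from Trypanosoma brucei | timing = 15 min preincubation, 2 h reaction, all 25 °C | evaluation = percent inhibition versus plate control medians | dosing = single dose, 11.9 µM final nominal, 0.9% final DMSO | also added = substrates ATP, L-methionine and bulk Escherichia coli tRNA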
# NadD inh – inhibitors of Staphylococcus aureus NadD; purified NadD enzyme, colorimetric absorbance read-out; inhibition, % at 20 µM; 360,000 compounds, 0.78% hits; AID 602399; in the data active = inhibition above about 26%
# HCV core dimer – blocks dimerization of HCV core protein; inhibition, % at 5 µM; TR-FRET GST/Flag-core106 dimerization, 1536-well; 300,000 compounds, 0.33% hits;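 active = inhibition above the mean of all tested compounds plus 3 SD, set per screening campaign, cut at about 45% in these data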
#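 Material: GST/Flag-tagged HCV core106 proteins. Incubation: 4 h, 22.5 °C incubation. Read-out basis: inhibition (%) from 671 over 617 nm ratio. Measured by: TR-FRET, excitation 340 nm, emission 617 and 671 nm.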
# NadD conf – NadD (S. aureus) inhibition, single concentration confirmation | purified S. aureus NadD, colorimetric enzyme assay | inhibition, % at 20 µM | AID 624309 | shares compounds with NadD inh | 2,000 compounds, 13% hits; in the data active = inhibition mostly above about 42%, no sharp cut-off; inactive = mostly below about 42%
# Hits are given with their value; . = inactive; / = no result shown.
SMILES,Rce1 inh,DSG3 Ab inh,Tb MetRS inh,NadD inh,HCV core dimer,NadD conf
Cc1ccccc1NC(=S)NC(=O)c1cc(-c2ccccc2)nc2ccccc12,.,.,.,37.6,.,.
COc1ccc2c(c1)C(=O)N1[C@H]3c4cc(Br)ccc4OC[C@@H]3[C@H](c3ccccc3)[C@]1(C)C(=O)N2,/,.,.,30.4,.,.
COc1cc(C2c3c(c(C)c(C)oc3=O)Oc3c(C)c(C)oc(=O)c32)ccc1OS(=O)(=O)c1ccc(C)cc1,/,.,.,32,/,.
COc1cnc(-c2ccccn2)nc1Sc1ccccc1,.,.,.,.,.,/
S=c1[nH]nc(-c2cc(-c3ccccc3)n[nH]2)n1/N=C/c1ccc(Cl)c(Cl)c1,.,/,.,30.5,.,.
CC1(C)CC[C@]2(C(=O)O)CC[C@]3(C)C(=CC[C@@H]4[C@@]5(C)CC[C@H](O)C(C)(C)[C@@H]5CC[C@]43C)[C@@H]2C1,/,.,.,30,.,.
O=C(Nc1ccc(N2CCCC2)cc1)c1cccc(-c2cc3ccccc3oc2=O)c1,.,.,.,57,.,.
Cn1cc(C(=O)c2ccc(Cl)cc2Cl)cc1C(=O)N/N=C(\N)COc1ccccc1,.,/,.,.,.,/
Cc1ccc(-c2cc(C(=O)Nc3ccc(S(=O)(=O)Nc4onc(C)c4C)cc3)c3ccccc3n2)cc1,.,.,.,31.4,.,66.1
O=C(CSc1c2c(nc3ccccc13)CCCC2)NCc1ccco1,.,.,.,.,.,/
O=S(c1ccccc1O)S(=O)c1ccccc1O (configuration not stated),/,.,.,39.2,/,68.0
Cc1cc(SCC(=O)c2ccc(Cl)cc2)nc(=O)[nH]1,.,.,.,.,.,/
Cc1ccc(C(=O)Nc2cccc([N+](=O)[O-])c2)cc1S(=O)(=O)Nc1ccc(NC(=O)c2ccccc2)cc1,.,.,.,42.3,.,38.2
O=C(Nc1ccccc1N1CCCC1)c1cccc(-c2cc3ccccc3oc2=O)c1,.,.,.,.,.,/
CCOc1ccc(S(=O)(=O)Nc2nc3ccccc3nc2-n2ccc(=NC(=O)c3cccs3)cc2)cc1,.,.,.,26.4,.,.
Cc1csc(NC(=O)CSc2nnc(NC(=O)COc3ccc(Cl)cc3)s2)n1,.,.,.,35,.,.
COc1ccccc1/C=C/C(=O)OCC(=O)Nc1nnc(-c2ccccc2)o1,/,.,.,.,/,/
Cc1ccc(C(=O)Nc2ccc(C(=O)N3CCCCC3C)cc2)cc1 (configuration not stated),.,/,.,.,.,/
COc1ccc(-c2nc(NC(=O)C3=NN(c4cccc(C)c4)C(=O)CC3)sc2C)cc1,/,.,.,31,.,.
COc1ccc2nc3sc(C(=O)NCCCN4CCc5ccccc5C4)cc3cc2c1,.,.,.,29.6,.,.
CNc1ccc(Br)cc(C(=O)/C=C/c2ccc(Cl)cc2Cl)c1=O,.,.,.,62,.,.
NC(N)=NS(=O)(=O)c1ccc(NC(=S)NC(=O)c2sc3ccccc3c2Cl)cc1,.,.,.,43,.,.
COc1ccccc1N(Cc1ccccc1)S(=O)(=O)c1cccc(C(=O)Nc2ncccc2C)c1,.,.,.,.,.,/
Nc1cc(Cc2ccccc2)ccc1O,/,.,.,.,/,/
CCOc1ccc(CCN2C(=S)N([C@@H](Cc3ccc(O)cc3)CN3CCC[C@@H]3CN3C(=S)NC[C@@H]3Cc3ccccc3)C[C@@H]2Cc2ccc(O)cc2)cc1,/,/,.,45.1,/,.
SMILES,Rce1 inh,DSG3 Ab inh,Tb MetRS inh,NadD inh,HCV core dimer,NadD conf
Nc1ncc2c(n1)-c1cc(Cl)ccc1SC2,.,.,.,29.4,.,.
Cn1cc(C(=O)c2ccc(Cl)cc2Cl)cc1C(=O)N/N=C(\N)COc1ccc(Cl)cc1Cl,.,.,.,41,.,.
COc1ccc(/C=N/NC(=O)c2nn(-c3ccc(Cl)cc3)c(=O)c3c(N)scc23)cc1,.,82,.,55,.,.
CC(C)C[C@@H](CN1CCCC1CN1C(=S)NC[C@@H]1Cc1ccc(O)cc1)N1C[C@H](Cc2ccc(O)cc2)N(CC2CCCCCC2)C1=S (some centres not stated),/,.,.,55.3,/,.
CCn1c2ccccc2c2cc(/C=N/n3c(-c4cc(C)[nH]n4)n[nH]c3=S)ccc21,/,/,.,61.7,.,63.5
S=C(Nc1ccc(Oc2ccc(NC(=S)NC3CCCCC3)cc2)cc1)NC1CCCCC1,.,.,.,35,.,.
O=C(CCC1CCCC1)Nc1cccc(Cc2ccncc2)c1,.,/,.,.,.,/
CCOC(=O)N1CCN(c2nc(-c3ccccc3)c3cc(C)ccc3n2)CC1,.,.,.,.,.,/
Cn1cnnc1SCC(=O)Nc1sc2c(c1C#N)CCCCC2,/,.,.,.,.,/
COc1ccc(/C=N/NC(=O)c2nn(-c3ccccc3)c(=O)c3c(N)scc23)cc1,.,/,.,51,.,.
CC(=O)c1nn(-c2cccc(Br)c2)cc1C(=O)c1ccco1,/,.,.,.,.,/
O=C(Nc1ccc(N2CCCC2)cc1)c1ccc([N+](=O)[O-])cc1Cl,.,.,.,36,.,.
COc1ccc(C2c3c(c(C)c(C)oc3=O)Oc3c(C)c(C)oc(=O)c32)cc1,/,.,.,.,/,/
CCc1nnc2n1N=C(c1ccc(OC)cc1)CS2,.,.,.,.,.,/
C#CCN(C[C@H]1[C@H](OC(=O)NC2CC2)[C@H](OC(=O)NC2CC2)C[C@H]2C(=O)N(c3ccccc3)C(=O)[C@@H]12)S(=O)(=O)c1ccc(C)cc1,/,.,.,.,/,/
CN1CCC(=NNC(=O)CN(c2ccc([N+](=O)[O-])cc2)S(=O)(=O)c2ccccc2)CC1,.,/,.,.,.,/
COc1ccc(NC(=O)CN(C)C(=O)/C=C/c2cn(-c3ccccc3)nc2-c2ccc(C)cc2)cc1,.,.,.,.,.,/
Cc1cccc(NC(=O)CCC(=O)OCc2ccc(Br)cc2)c1,.,.,.,.,.,/
O=C(Nc1ccccc1)N1CCNCC1,.,.,.,.,.,/
